Results from ChEMBL document CHEMBL1125834, “Synthesis and antirhinovirus activity of 8-substituted analogues of 6-(dimethylamino)-9-(4-methylbenzyl)-2-(trifluoromethyl)-9H-purine” (J Med Chem, 1991).

Test system: rhinovirus A1B
Experiment: (§1) Compound was tested for its inhibitory concentration against rhinovirus 1B through plaque-inhibition assay at 50 ug/disk using monolayers of M-HeLa cells
Assay type: functional, organism-based, rhinovirus type 1b
Details: Rhinovirus A
In short: (§2)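 The 50% inhibitory concentration against rhinovirus serotype 1B was measured in M-HeLa cells, with plaque-reduction run as described previously. 4',6-Dichloroflavan was run alongside as the reference.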

Row | IC50 [nM] | SMILES
1 | 30 | Cc1ccc(Cn2cnc3c(N(C)C)nc(C(F)(F)F)nc32)cc1
2 | 15000 | Cc1ccc(Cn2c(=O)n(C)c3c(N(C)C)nc(C(F)(F)F)nc32)cc1
3 | 1400 | Cc1ccc(Cn2c(Br)nc3c(N(C)C)nc(C(F)(F)F)nc32)cc1
4 | 20000 | Cc1ccc(Cn2c(S)nc3c(N(C)C)nc(C(F)(F)F)nc32)cc1
5 | 8600 | Cc1ccc(Cn2c(NCCO)nc3c(N(C)C)nc(C(F)(F)F)nc32)cc1
6 | 360 | Cc1ccc(Cn2c(N)nc3c(N(C)C)nc(C(F)(F)F)nc32)cc1
7 | 2900 | CNc1nc2c(N(C)C)nc(C(F)(F)F)nc2n1Cc1ccc(C)cc1

Test system: rhinovirus A1B
Experiment: Compound at 40 uM was tested for its percentage inhibitory concentration against rhinovirus 1B through plaque-inhibition assay at 50 ug/disk using monolayers of M-HeLa cells
Assay type: functional, rhinovirus type 1b
Details: not given

Row | SMILES | Inhibition [%]
8 | Cc1ccc(Cn2c(NCc3ccccc3)nc3c(N(C)C)nc(C(F)(F)F)nc32)cc1 | 20
9 | Cc1ccc(Cn2c(S(C)(=O)=O)nc3c(N(C)C)nc(C(F)(F)F)nc32)cc1 | 37
10 | CC(=O)Nc1nc2c(N(C)C)nc(C(F)(F)F)nc2n1Cc1ccc(C)cc1 | 22
11 | Cc1ccc(Cn2c([S+](C)[O-])nc3c(N(C)C)nc(C(F)(F)F)nc32)cc1 (stereo not given) | 27
12 | Cc1ccc(Cn2c(O)nc3c(N(C)C)nc(C(F)(F)F)nc32)cc1 | 25

Test system: rhinovirus A1B
Experiment: Compound at 8 uM was tested for its percentage inhibitory concentration against rhinovirus 1B through plaque-inhibition assay at 50 ug/disk using monolayers of M-HeLa cells
Assay type: functional, rhinovirus type 1b
Details: not given

Row | SMILES | Inhibition [%]
13 | Cc1ccc(Cn2c(N(C)C)nc3c(N(C)C)nc(C(F)(F)F)nc32)cc1 | 40

Test system: rhinovirus A1B
Experiment: as §1
Assay type: functional, rhinovirus type 1b
Details: Rhinovirus A
In short: as §2

Row | SMILES | inhibition at 50 µg/disc [%]
14 | CSc1nc2c(N(C)C)nc(C(F)(F)F)nc2n1Cc1ccc(C)cc1 | 15

Test system: rhinovirus A1B
Experiment: Compound was tested for its percentage inhibitory concentration through plaque-inhibition assay at 50 microg per disk using monolayers of M-HeLa cells.
Assay type: functional, rhinovirus type 1b
Details: Rhinovirus A

Row | SMILES | inhibition at 50 µg/disc [%]
15 | Cc1ccc(Cn2c(SCc3ccccc3)nc3c(N(C)C)nc(C(F)(F)F)nc32)cc1 | 25
